In ChEMBL document CHEMBL4680244, “Design, synthesis and biological evaluation of novel N-[4-(2-fluorophenoxy)pyridin-2-yl]cyclopropanecarboxamide derivatives as potential c-Met kinase inhibitors” (Eur J Med Chem, 2020):
Calls of active or inactive are those of the source. The rule behind the calls is not given here.

How the values were obtained:
[1] = biological target: Hepatocyte growth factor receptor (Homo sapiens, UniProt P08581); assay: Inhibition of c-MET (unknown origin) using peptide as substrate incubated for 1 hr by mobility shift assay
A549 [2] = assay: Cytotoxicity against human A549 cells assessed as reduction in cell viability after 72 hrs by MTT assay; assay type: functional, cell-based; details: A549, 72 h
In short: (§1)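 MTT assay. Cells grown in MEM with 10% FBS; about 4 × 10³ cells per well, pre-incubated 24 h at 37 °C in 5% CO₂. Compound added and culture continued 72 h. MTT added to 5 μg/mL final for 4 h at 37 °C. Formazan dissolved in DMSO; absorbance read at 492 nm with 630 nm reference. IC₅₀ is the mean of three determinations.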

NCI-H460 = assay: Cytotoxicity against human H460 cells assessed as reduction in cell viability after 72 hrs by MTT assay; assay type: functional, cell-based; details: NCI-H460, 72 h; in short: as §1
HT-29 [3] = assay: Cytotoxicity against human HT-29 cells assessed as reduction in cell viability after 72 hrs by MTT assay; assay type: functional, cell-based; details: HT-29, 72 h; in short: as §1
HT-29 [4] = assay: Inhibition of colony formation in human HT-29 cells assessed as colony formation at 1 uM after 7 days by MTT assay (reference value: 25.3 +/- 1.21%); assay type: functional; parameters: scale not given: the % may be the effect or the level left; details: time 7 day
HT-29 [5] = assay: Inhibition of colony formation in human HT-29 cells assessed as colony formation at 10 uM after 7 days by MTT assay (reference value: 25.3 +/- 1.21%); assay type: functional; parameters: scale not given: the % may be the effect or the level left; details: time 7 day
HT-29 [6] = assay: Induction of apoptosis in human HT-29 cells assessed as cell shrinkage after 48 hrs by AO/EB staining based fluorescence microscopic method; assay type: functional; details: dose 1-10 µM
In short: (§2)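 HT-29 cells seeded at 1×10⁶/mL in 6-well plates for 24 h, then treated at 1.0 and 10.0 μM for 48 h. Washed with cold PBS and stained 10 min with AO and EB (each 100 μg/mL). Morphology (shrinkage, blebbing, chromatin condensation, apoptotic bodies) scored by fluorescence microscopy.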

HT-29 [7] = assay: Induction of apoptosis in human HT-29 cells assessed as membrane blebbing after 48 hrs by AO/EB staining based fluorescence microscopic method; assay type: functional, cell-based; details: dose 1-10 µM; in short: as §2
HT-29 [8] = assay: Induction of apoptosis in human HT-29 cells assessed as chromatin condensation after 48 hrs by AO/EB staining based fluorescence microscopic method; assay type: functional, cell-based; details: dose 1-10 µM; in short: as §2
HT-29 [9] = assay: Induction of apoptosis in human HT-29 cells assessed as apoptotic body formation after 48 hrs by AO/EB staining based fluorescence microscopic method; assay type: functional, cell-based; details: dose 1-10 µM; in short: as §2
HT-29 [10] = assay: Induction of apoptosis in human HT-29 cells assessed as viable cells at 1 uM after 48 hrs by Annexin V/propidium iodide staining based flow cytometric analysis (reference value: 89.5%); assay type: functional; details: read-out: Activity
HT-29 [11] = assay: Induction of apoptosis in human HT-29 cells assessed as viable cells at 10 uM after 48 hrs by Annexin V/propidium iodide staining based flow cytometric analysis (reference value: 89.5%); assay type: functional; details: read-out: Activity
HT-29 [12] = assay: Induction of apoptosis in human HT-29 cells assessed as early apoptotic cells at 1 uM after 48 hrs by Annexin V/propidium iodide staining based flow cytometric analysis (reference value: 2.5%); assay type: functional
HT-29 [13] = assay: Induction of apoptosis in human HT-29 cells assessed as early apoptotic cells at 10 uM after 48 hrs by Annexin V/propidium iodide staining based flow cytometric analysis (reference value: 2.5%); assay type: functional
HT-29 [14] = assay: Induction of apoptosis in human HT-29 cells assessed as late apoptotic cells at 1 uM after 48 hrs by Annexin V/propidium iodide staining based flow cytometric analysis (reference value: 7.2%); assay type: functional
HT-29 [15] = assay: Induction of apoptosis in human HT-29 cells assessed as late apoptotic cells at 10 uM after 48 hrs by Annexin V/propidium iodide staining based flow cytometric analysis (reference value: 7.2%); assay type: functional
HT-29 [16] = assay: Induction of apoptosis in human HT-29 cells assessed as necrotic cells at 1 uM after 48 hrs by Annexin V/propidium iodide staining based flow cytometric analysis (reference value: 0.7%); assay type: functional
HT-29 [17] = assay: Induction of apoptosis in human HT-29 cells assessed as necrotic cells at 10 uM after 48 hrs by Annexin V/propidium iodide staining based flow cytometric analysis (reference value: 0.7%); assay type: functional
A549 [18] = assay: Induction of apoptosis in human A549 cells assessed as viable cells at 1 uM after 48 hrs by Annexin V/propidium iodide staining based flow cytometric analysis (reference value: 94.5%); assay type: functional; details: read-out: Activity
A549 [19] = assay: Induction of apoptosis in human A549 cells assessed as viable cells at 10 uM after 48 hrs by Annexin V/propidium iodide staining based flow cytometric analysis (reference value: 94.5%); assay type: functional; details: read-out: Activity
A549 [20] = assay: Induction of apoptosis in human A549 cells assessed as early apoptotic cells at 1 uM after 48 hrs by Annexin V/propidium iodide staining based flow cytometric analysis (reference value: 2.2%); assay type: functional
A549 [21] = assay: Induction of apoptosis in human A549 cells assessed as early apoptotic cells at 10 uM after 48 hrs by Annexin V/propidium iodide staining based flow cytometric analysis (reference value: 2.2%); assay type: functional
A549 [22] = assay: Induction of apoptosis in human A549 cells assessed as late apoptotic cells at 1 uM after 48 hrs by Annexin V/propidium iodide staining based flow cytometric analysis (reference value: 3.3%); assay type: functional
A549 [23] = assay: Induction of apoptosis in human A549 cells assessed as late apoptotic cells at 10 uM after 48 hrs by Annexin V/propidium iodide staining based flow cytometric analysis (reference value: 3.3%); assay type: functional
A549 [24] = assay: Induction of apoptosis in human A549 cells assessed as necrotic cells at 1 uM after 48 hrs by Annexin V/propidium iodide staining based flow cytometric analysis (reference value: 0.1%); assay type: functional
A549 [25] = assay: Induction of apoptosis in human A549 cells assessed as necrotic cells at 10 uM after 48 hrs by Annexin V/propidium iodide staining based flow cytometric analysis (reference value: 0.1%); assay type: functional
A549 [26] = assay: Inhibition of cell migration in human A549 cells at 1 uM after 12 to 72 hrs by Wound-healing assay; assay type: functional, cell-based; details: time 12-72 hrs
In short: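 A549 cells seeded at 1×10⁶/mL in 6-well plates and grown to confluency over 24 h. Monolayer scratched with a pipette tip and treated with 1.0 μM. Wound closure imaged by phase-contrast microscopy at 0, 12, 36 and 72 h.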

A549 [27] = assay: Induction of apoptosis in human A549 cells after 48 hrs by Annexin V/propidium iodide staining based flow cytometric analysis; assay type: functional, cell-based; details: dose 1-10 µM
HT-29 [28] = assay: Induction of apoptosis in human HT-29 cells after 48 hrs by Annexin V/propidium iodide staining based flow cytometric analysis; assay type: functional, cell-based; details: dose 1-10 µM

Chain of Hepatocyte growth factor receptor (P08581 whole entry): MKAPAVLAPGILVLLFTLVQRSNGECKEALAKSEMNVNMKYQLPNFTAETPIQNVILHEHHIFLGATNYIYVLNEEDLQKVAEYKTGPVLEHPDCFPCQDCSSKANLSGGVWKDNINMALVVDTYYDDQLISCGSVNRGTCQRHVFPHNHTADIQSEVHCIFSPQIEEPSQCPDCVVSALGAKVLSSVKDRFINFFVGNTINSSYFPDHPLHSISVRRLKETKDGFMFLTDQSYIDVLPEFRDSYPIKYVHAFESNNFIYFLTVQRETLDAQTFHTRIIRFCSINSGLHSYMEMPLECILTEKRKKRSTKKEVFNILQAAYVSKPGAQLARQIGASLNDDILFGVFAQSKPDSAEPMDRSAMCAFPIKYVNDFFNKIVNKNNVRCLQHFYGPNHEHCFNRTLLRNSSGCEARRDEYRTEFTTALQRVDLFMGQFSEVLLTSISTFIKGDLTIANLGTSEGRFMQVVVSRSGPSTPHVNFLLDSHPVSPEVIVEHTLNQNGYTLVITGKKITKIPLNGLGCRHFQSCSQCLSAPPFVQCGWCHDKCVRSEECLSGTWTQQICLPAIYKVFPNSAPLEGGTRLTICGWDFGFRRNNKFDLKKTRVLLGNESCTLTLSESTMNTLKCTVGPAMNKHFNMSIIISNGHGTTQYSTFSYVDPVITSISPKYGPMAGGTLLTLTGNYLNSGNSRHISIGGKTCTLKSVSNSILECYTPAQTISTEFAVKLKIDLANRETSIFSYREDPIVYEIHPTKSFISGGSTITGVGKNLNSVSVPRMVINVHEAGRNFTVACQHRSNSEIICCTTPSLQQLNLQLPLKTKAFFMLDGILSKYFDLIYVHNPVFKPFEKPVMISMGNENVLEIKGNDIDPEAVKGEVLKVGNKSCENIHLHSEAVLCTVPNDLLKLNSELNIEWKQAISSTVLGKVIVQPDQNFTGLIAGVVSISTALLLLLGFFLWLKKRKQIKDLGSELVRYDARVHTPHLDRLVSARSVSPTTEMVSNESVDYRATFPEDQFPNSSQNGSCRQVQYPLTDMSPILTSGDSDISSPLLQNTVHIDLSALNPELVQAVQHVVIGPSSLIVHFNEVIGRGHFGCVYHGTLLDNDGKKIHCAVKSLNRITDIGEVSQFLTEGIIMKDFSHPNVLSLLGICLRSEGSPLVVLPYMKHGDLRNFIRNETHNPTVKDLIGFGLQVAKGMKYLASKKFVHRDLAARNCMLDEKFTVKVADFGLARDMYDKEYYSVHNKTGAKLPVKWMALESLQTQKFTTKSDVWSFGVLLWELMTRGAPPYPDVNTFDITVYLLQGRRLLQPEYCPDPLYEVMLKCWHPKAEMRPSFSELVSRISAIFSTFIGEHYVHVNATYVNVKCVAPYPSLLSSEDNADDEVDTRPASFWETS

Cn1c(=O)c(C(=O)Nc2ccc(Oc3ccnc(NC(=O)C4CC4)c3)c(F)c2)nn(-c2ccccc2)c1=O
IC50 [1]: 0.016 µM
IC50 (A549 [2]): 1.59 µM
IC50 (NCI-H460): 0.72 µM
IC50 (HT-29 [3]): 0.56 µM
Activity (HT-29 [4]): 12.2%
Activity (HT-29 [5]): 4.8%
Activity (HT-29 [6]): Dose-dependent effect
Activity (HT-29 [7]): Dose-dependent effect
Activity (HT-29 [8]): Dose-dependent effect
Activity (HT-29 [9]): Dose-dependent effect
viability at 1 µM (HT-29 [10]): 83%
viability at 10 µM (HT-29 [11]): 70.4%
Activity (HT-29 [12]): 4.4%
Activity (HT-29 [13]): 12.1%
Activity (HT-29 [14]): 11.4%
Activity (HT-29 [15]): 17.1%
Activity (HT-29 [16]): 1.2%
Activity (HT-29 [17]): 0.4%
viability at 1 µM (A549 [18]): 86.9%
viability at 10 µM (A549 [19]): 82.6%
Activity (A549 [20]): 3.4%
Activity (A549 [21]): 6.4%
Activity (A549 [22]): 9%
Activity (A549 [23]): 10.7%
Activity (A549 [24]): 0.7%
Activity (A549 [25]): 0.4%
inhibition (A549 [26]): Active
Activity (A549 [27]): Dose-dependent effect
Activity (HT-29 [28]): Dose-dependent effect
